Most compounds without a hit are left out; they make up all but 1.8% or so of the library.
Hck-Nef inh = human Hck-Nef kinase inhibition; P08631; Recombinant Hck-YEEI plus Nef, Z-Lyte FRET kinase assay; inhibition, % at 20 µM; 0.68% of 220,000 active; AID 463187;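 active = Hck-Nef kinase inhibition above about 50%, limit read from the data; inactive = inhibition below that limit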;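 note: 0% = DMSO with Hck plus Nef and 100% = Hck alone without Nef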
Target sequence (P08631 whole entry, looked up): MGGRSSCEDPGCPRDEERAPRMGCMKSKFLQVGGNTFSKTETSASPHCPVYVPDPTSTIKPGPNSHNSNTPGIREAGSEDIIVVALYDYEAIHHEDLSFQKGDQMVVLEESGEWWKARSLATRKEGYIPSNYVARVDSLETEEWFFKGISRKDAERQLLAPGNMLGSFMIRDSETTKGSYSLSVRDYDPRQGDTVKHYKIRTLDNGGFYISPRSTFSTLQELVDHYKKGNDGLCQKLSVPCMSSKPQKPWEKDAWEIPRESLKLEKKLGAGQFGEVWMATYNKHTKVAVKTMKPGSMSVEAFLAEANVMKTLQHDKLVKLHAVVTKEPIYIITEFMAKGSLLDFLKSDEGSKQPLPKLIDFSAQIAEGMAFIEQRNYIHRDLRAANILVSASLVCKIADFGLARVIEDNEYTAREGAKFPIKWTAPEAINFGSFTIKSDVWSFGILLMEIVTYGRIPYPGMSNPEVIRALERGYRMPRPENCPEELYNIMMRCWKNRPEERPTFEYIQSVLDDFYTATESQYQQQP
Runt-SMMHC FRET = Runt domain-CBFb-SMMHC interaction inhibition | inhibition, % at 20 µM | Cerulean-Runt/Venus-CBFb-SMMHC FRET ratio 530/480, 1 h | AID 1434 | 0.74% of 220,000 active;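 active = mean inhibition across duplicate retests at 20 µM reaching about 50%, limit read from the data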;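 note: 0% = DMSO wells and 100% = wells with excess untagged CBFb-SMMHC; inhibitors lower the FRET ratio by blocking Runt binding to CBFb-SMMHC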
Runt-CBFb FRET = inhibitors of human RUNX1 Runt domain binding to CBFb; Cerulean-Runt/Venus-CBFb FRET ratio 530/480, 1 h; 0.46% of 220,000 active; inhibition, % at 20 µM;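 active = inhibition over about 50% at 20 µM in the single-dose screen, limit read from the data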;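 note: 0% = DMSO wells and 100% = excess unlabeled CBFb competitor control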
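Doses: 20 µM compound in 1% DMSO | Material: Cerulean-labeled Runt domain protein | Amount: Each fluorescent fusion protein 100 nM | Schedule: Two 1 h room-temperature incubations shielded from light | Measured by: FRET fluorescence | Evaluation: Loss of energy transfer signal | Controls: Unlabeled CBFb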
RanGTP-Imp inh = inhibitors of RanGTP-importin-beta interaction, primary screen, biochemical, FRET, CFP-Ran, YFP-importin-beta, homogeneous; cell-free CFP-Ran/YFP-importin-beta FRET ratio; inhibition, % (test concentration not listed); 1.1% of 300,000 active; AID 2216;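 active = more than half of the replicate wells show a fall in the fluorescence ratio signal beyond about 16%, limit read from the data, passing the limit was not always enough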;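 note: 0% = DMSO wells and 100% = Ran loaded with GDP instead of GTP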
Starred values were filed as active, the others as inactive; ? = inconclusive; nt = not tested or not shown.

SMILES	Hck-Nef inh	Runt-SMMHC FRET	Runt-CBFb FRET	RanGTP-Imp inh
N#CC1(C#N)C(C(N)=O)C1c1ccccc1 (configuration not stated)	0.2	-9.7	-1.4	?
COc1ccc(C)cc1NC(=O)c1sc2ncn(CC(=O)N3CCCCC3)c(=O)c2c1C	nt	nt	nt	-1.2
COc1cc2c(cc1OC)CN(CC(=O)Nc1cccc([N+](=O)[O-])c1)CC2	nt	nt	nt	-0.4
CC(CCc1ccc(O)cc1)NCCc1ccc(O)c(O)c1 (configuration not stated)	nt	nt	nt	40.3*
O=S(=O)(c1ccc2ccccc2c1)n1cccn1	nt	nt	nt	-0.7
O=C(NNC(=O)C1[C@H]2CCCC[C@@H]12)c1ccc(=O)oc1 (some centres not stated)	-8.5	82.5*	27.6	-0.1
O=C(Nc1cccc(S(=O)(=O)N2CCCCC2)c1)C1CC(=O)N(Cc2ccco2)C1 (configuration not stated)	15.0	-3.2	1.2	40.4*
COc1ccc(CCNC(=O)c2cc(-c3ccccn3)nc3c(Cl)cccc23)cc1OC	24.0	-0.4	-1.2	23.8*
Cc1csc(NC(=O)CN2C(=O)c3ccccc3C2=O)c1C(N)=O	17.4	-2.4	0.9	3.2
CC(C)N1CCc2c(sc(NC(=O)C3CCCCC3)c2C(N)=O)C1	nt	nt	nt	133.7*
COc1ccc(NC(=O)CSc2nc3ccccc3c(=O)n2Cc2cccs2)c(OC)c1	1.0	-4.3	0.6	-8.4
CC1=Nc2ccccc2/C1=C/c1nc(-c2ccc(C)s2)oc1O	8.5	-35.9	-17.4	37.0*
CCOC(=O)C1CCN(c2cc(=O)n(-c3ccccc3Cl)c(=O)[nH]2)CC1	7.8	0.4	-0.6	59.0*
COCCNC(=O)CCn1nc(-c2ccc(C)cc2)ccc1=O	nt	nt	nt	0.9
O=C1CN(c2ccccc2)C(=S)N1C(=O)c1ccc(Br)cc1	nt	nt	nt	3.6
Cc1ccc(C(C(=O)NCc2ccccc2)N(Cc2ccco2)C(=O)c2snc(C(N)=O)c2N)o1 (configuration not stated)	nt	nt	nt	-2.2
COc1ccc(-c2csc(NC(=O)C3CC(=O)N(c4ccc5c(c4)OCCO5)C3)n2)cc1 (configuration not stated)	3.4	-7.7	-2.2	3.0
O=C(CN1CCc2ccccc2C1)Nc1ccc(F)cc1F	21.5	0.0	-1.0	-1.6
CC(C)(C)CC(=O)Nc1ccc(-c2cn3cccnc3n2)cc1	nt	nt	nt	-2.7
CC(=Nc1ccccc1)c1sc2ccccc2c1O	-2.2	-6.8	14.1	47.7*
Cc1c2cnn(CC(=O)Nc3c(F)c(F)cc(F)c3F)c(=O)c2c(C)n1Cc1ccccc1F	51.8*	-11.3	-9.0	-2.4
CCCOc1ccccc1C1C(C(=O)OC)=CN(C(C)C)C=C1C(=O)OC	68.3*	58.5*	85.5*	115.3*
O=C(O)CN1C(=O)C2C3CC(C2C1=O)C1C(c2ccccc2)c2sc(=O)[nH]c2SC31 (configuration not stated)	1.6	33.9	42.0	65.3*
N#Cc1c(NC(=O)/C=C/C(=O)O)sc2c1CCN(Cc1ccccc1)C2	nt	nt	nt	140.9*
O=C(Cn1cnc2ccccc2c1=O)Nc1nc2ccccc2s1	22.8	1.8	0.9	-2.4
SMILES	Hck-Nef inh	Runt-SMMHC FRET	Runt-CBFb FRET	RanGTP-Imp inh
Cc1ccc(S(=O)(=O)N2CCCC2CNC(=O)C(=O)Nc2ccc(F)cc2)cc1 (configuration not stated)	nt	nt	nt	31.5*
CC(CNC(=O)CN1C(=O)COc2ccc(S(=O)(=O)N3CCCCC3)cc21)c1ccccc1 (configuration not stated)	nt	nt	nt	3.2
O=C(CC1NCCNC1=O)NC1Cc2ccccc2C1 (configuration not stated)	1.1	0.1	1.8	6.4
Nc1nc2ccccc2n1C(=O)c1ccc(F)cc1	21.0	1.6	-0.9	-2.1
C=CCC1NS(=O)(=O)O[C@H](CCCC)[C@@H]1O (some centres not stated)	nt	nt	nt	-0.3
CC(C)CCN(C(=S)Nc1cccc(F)c1)C1CCN(C(C)C)CC1	13.6	-0.7	-0.8	-3.4
O=C(CN1CCN(C(=O)c2ccco2)CC1)N1CCc2[nH]c3ccccc3c2C1	-21.3	-27.4	-24.0	29.3*
COC(=O)/C(C#N)=C/c1c(Oc2cc(C)cc(C)c2)nc2ccccn2c1=O	3.2	13.1	2.6	-7.8
Cc1nnc2n1CCCCC2	13.0	2.1	1.1	-1.4
COc1ccc(-c2cc(C(=O)N/N=C/c3cccnc3)c3cc(C)cc(C)c3n2)cc1	nt	nt	nt	-0.5
CC(=O)Nc1sc2c(c1C#N)CCN(Cc1ccccc1)C2	nt	nt	nt	75.3*
CCOC(=O)N1CCN(C(=O)CSc2nc(=O)n3ccc(C)cc3n2)CC1	nt	nt	nt	5.9
CC(=O)c1c(N2CCN(Cc3ccccc3)CC2)nc(=S)n(-c2ccccc2)c1C	0.0	98.0*	46.2	85.3*
Cc1cc(=O)oc2cc(NS(=O)(=O)c3ccc(F)cc3)ccc12	105.5*	66.7*	25.4	3.3
O=c1oc2c3c4c(cc2s1)CCCN4CCC3	0.7	-33.1	10.1	-8.3
FC(F)(F)c1cccc(NC(=S)Nc2cccc(NC(=S)Nc3cccc(C(F)(F)F)c3)n2)c1	0.6	5.0	23.4	14.8*
N#CC1(NC(=O)Cn2cc(C(F)(F)F)cc(Cl)c2=O)CCCCC1	nt	nt	nt	0.3
CCOC(=O)c1c(NC(=S)Nc2ccccc2)sc2c1CCN(CC)C2	4.3	152.4*	60.8*	61.7*
CCO[C@@H]1OC(C(N)=O)=C[C@H](c2ccc(C(F)(F)F)cc2)[C@H]1CCCO	-10.0	1.4	-1.6	23.7*
CCC(=O)Nc1c(S(=O)(=O)c2ccc(C)cc2)c2nc3ccccc3nc2n1C(C)c1ccccc1 (configuration not stated)	12.2	74.9*	37.0	4.4
Cn1c(=N)c(S(=O)(=O)c2ccc(F)cc2)cc2c(=O)n3ccccc3nc21	14.2	80.4*	63.1*	4.7
COCCCNC(=O)c1c(N)n(-c2cccc(S(N)(=O)=O)c2)c2nc3ccccc3nc12	64.5*	61.6*	91.5*	104.1*
COC(=O)c1c(N)n(-c2cc(OC)cc(OC)c2)c2nc3ccccc3nc12	15.5	nt	nt	nt
Nc1c(C(=O)NCC2CCCO2)c2nc3ccccc3nc2n1-c1ccccc1 (configuration not stated)	54.6*	-19.8	82.8*	77.6*
Cc1ccc(S(=O)(=O)c2cc3c(=O)n4ccccc4nc3n(C)c2=N)cc1C	nt	nt	nt	172.6*
SMILES	Hck-Nef inh	Runt-SMMHC FRET	Runt-CBFb FRET	RanGTP-Imp inh
NC(=O)COc1ccc2cc(-c3ccccc3)c(=O)oc2c1	nt	nt	nt	5.7
CCCCn1c(-c2cccs2)nc2nc3ccccc3nc21	19.6	157.8*	18.9	2.8
O=C(N/N=C/c1ccc(N2CCCC2)c([N+](=O)[O-])c1)c1cccnc1	7.7	2.0	11.9	?
Cc1ccc(OCCNC(=O)c2ccc(NC(=O)CC3SC(N4CCCC4)=NC3=O)cc2)cc1 (configuration not stated)	nt	nt	nt	1.1
CCCn1c(=N)c(S(=O)(=O)c2ccc(F)cc2)cc2c(=O)n3ccccc3nc21	nt	nt	nt	176.5*
NC(=O)c1cc([N+](=O)[O-])ccc1NCCN1C(=O)c2ccccc2C1=O	18.8	-3.9	-0.6	0.2
NC(=O)c1c(NC(=O)C2COc3ccccc3O2)sc2c1CCN(Cc1ccccc1)C2 (configuration not stated)	25.5	136.8*	110.3*	-2.6
COc1ccc(C2C(C#N)=C(N)Oc3cc(O)ccc32)cc1Cl (configuration not stated)	nt	nt	nt	59.1*
N=c1c(C(=O)NC2CCCC2)cc2c(=O)n3ccccc3nc2n1CCCN1CCOCC1	nt	nt	nt	139.7*
O=C(NC(Cc1ccccc1)C(=O)N1CCCCC1)c1ccccc1 (configuration not stated)	nt	nt	nt	1.9
COc1cccc(CN(C)C(=O)c2cc(-c3cccs3)nc3ccccc23)c1	nt	nt	nt	1.7
Cc1nnc(SC(C)C(=O)NC2CCCCC2C)s1 (configuration not stated)	nt	nt	nt	0.3
